Results gathered from unrelated publications.
Protocols differ between the studies behind these lines.
Target: Calcium/calmodulin-dependent protein kinase type 1D (CAMK1D, Homo sapiens, UniProt Q8IU85)

Structure (SMILES)	effect on	action	method	tested at	endpoint	value
COc1cc2ncnc(Nc3ccc(Oc4ccccc4)c(C)c3C)c2cc1OC	enzyme activity	inhibitor	–	1 µM	inhibition	1%
O=C(NCc1ncc(C(F)(F)F)cc1Cl)c1ccc2c(c1)C1(CCS(=O)(=O)CC1)[C@@H](C1CC1)N2S(=O)(=O)c1ccc(F)cc1	cell-free assay	–	competition with immobilised ligand	1 µM	remaining binding	99%
Cc1sc(C(=O)NC2COC2)cc1-n1cc(NC(=O)Nc2c(F)cccc2Cl)cn1	enzyme activity	inhibitor	–	10 µM	remaining activity	105%
Cc1c(C(=O)O)cc(-c2ccc(C3CCNCC3)cc2)c2ccc(-c3ccc(C(F)(F)F)cc3)cc12	cell-free assay	–	competition with immobilised ligand	1 µM	remaining binding	100%
CC(C)(C)c1nc(-c2cccc(NS(=O)(=O)c3c(F)cccc3F)c2F)c(-c2ccnc(N)n2)s1	enzyme activity	inhibitor	radiometric	1 µM	remaining activity	116%
O=C(NC[C@@H]1[C@H]2CN(C(=O)OCc3cc(C(F)(F)F)cc(C(F)(F)F)c3)C[C@@H]12)c1ccc2[nH]nnc2c1	cell-free assay	–	competition with immobilised ligand	1 µM	remaining binding	100%
CCC1(CC)NC(=O)c2c(c3ccc(Cl)c(Cl)c3n2C)C1C#N (stereo not drawn)	thermal stability	–	DSF	10 µM	ΔTm	-0.2 °C
CC(=O)N1CCC(c2ccc(C(=O)NC3=NCCN3)cc2C(F)(F)F)CC1	cell-free assay	–	competition with immobilised ligand	1 µM	remaining binding	100%
CCN(CC)c1ccc(C2=NNC(=O)CC2C)cc1[N+](=O)[O-] (stereo not drawn)	enzyme activity	inhibitor	–	10 µM	remaining activity	105%
CNCc1ccccc1-c1csc([C@@H](C)Nc2nc(C)nc3cc(OC)c(OC)cc23)c1	cell-free assay	–	competition with immobilised ligand	1 µM	remaining binding	100%
CC/C(=N\NC(=O)NCc1cccc(O)c1)c1ccc(O)c(C)c1O	enzyme activity	inhibitor	–	0.1 µM	inhibition	-3.5%
Cn1c2c(Cl)c(Cl)ccc2c2cn[nH]c(=O)c21	thermal stability	–	DSF	10 µM	ΔTm	-0.1 °C
O=C1Nc2ccc(Cl)cc2C1=Cc1cc(Cl)c(O)c(Cl)c1	cell-free assay	–	–	0.5 µM	remaining signal	104%
CCCS(=O)(=O)Nc1ccc(F)c(C(=O)c2c[nH]c3ncc(-c4ccc(Cl)cc4)cc23)c1F	enzyme activity	inhibitor	–	1 µM	inhibition	< 10%
Cc1cc(-n2nc(Cc3cc(F)cc(C(F)(F)F)c3)nc2C)ccc1C(N)=O	cell-free assay	–	competition with immobilised ligand	1 µM	remaining binding	96%
CCN1CCC2(CC1)NC(=O)c1c(c3ccc(Cl)c(Cl)c3n1C)C2C#N (racemic)	thermal stability	–	DSF	10 µM	ΔTm	-0.1 °C
CO[C@@H](C)c1c(Nc2ccc([C@@H](N(C)C(=O)C3CCS(=O)(=O)CC3)C(F)(F)F)cc2)cnc2cc(Cl)nn12	cell-free assay	–	competition with immobilised ligand	1 µM	remaining binding	100%
Cc1ccc(Nc2nccc(N(C)c3ccc4c(C)n(C)nc4c3)n2)cc1S(N)(=O)=O	enzyme activity	inhibitor	–	10 µM	inhibition	32%
O=c1cc(-c2cccc3c2Sc2ccccc2S3)oc(N2CCOCC2)c1	enzyme activity	inhibitor	–	0.5 µM	remaining activity	106%
CS(=O)(=O)c1cc(C2(NC(=O)c3cncc4c3cnn4-c3ccc(F)cc3)CC2)ccn1	cell-free assay	–	competition with immobilised ligand	1 µM	remaining binding	90%
COc1cccc2c(NCc3ccccc3)nc(-n3c(N)nc4ccccc43)nc12	target engagement in cells	inhibitor	chemoproteomics	20 mM	inhibition	0%
COc1cc2ncnc(Nc3ccc(F)c(Cl)c3)c2cc1OCCCN1CCOCC1	cell-free assay	–	–	0.5 µM	remaining signal	88.6%
Nc1ncnc2occ(-c3ccc(NC(=O)Nc4cc(C(F)(F)F)ccc4F)cc3)c12	cell-free assay	inhibitor	–	20 µM	remaining signal	2.8%
CC1(C)NC(=O)c2[nH]c3c(Cl)c(Cl)ccc3c2C1C#N (stereo not drawn)	thermal stability	–	DSF	10 µM	ΔTm	-0.6 °C
CN1CC(Oc2cnc(C#N)cc2-c2ccn3nc(NC(=O)C4CC4)cc3c2)C1	enzyme activity	inhibitor	–	1 µM	inhibition	-2%
O=C1NC(=O)c2cc(Nc3ccc(F)cc3)c(Nc3ccc(F)cc3)cc21	cell-free assay	–	–	0.5 µM	remaining signal	78.1%
CNC(=O)c1cc(Oc2ccc(NC(=O)Nc3ccc(Cl)c(C(F)(F)F)c3)cc2)ccn1	enzyme activity	inhibitor	–	0.3 µM	inhibition	11%
CCCOc1ccc(OC)c(F)c1C(=O)c1ccc(C(=O)N[C@@H]2CNC[C@H]2NC(=O)c2ccc3[nH]ncc3c2)cc1	enzyme activity	inhibitor	–	10 µM	remaining activity	63%
c1ccc(CNc2nc(N3CCOc4ccccc43)nc3c2CCCC3)cc1	target engagement in cells	inhibitor	chemoproteomics	20 mM	inhibition	-2.2%
CN1CCC2(CC1)NC(=O)c1c(c3ccc(Cl)c(Cl)c3n1C)C2C#N (racemic)	thermal stability	–	DSF	10 µM	ΔTm	-0.4 °C
